# Assay results: ChEMBL document CHEMBL3745673, “Synthesis, antimycobacterial screening and ligand-based molecular docking studies on novel pyrrole derivatives bearing pyrazoline, isoxazole and phenyl thiourea moieties” (Eur J Med Chem, 2016)
# Activity calls are given as the source filed them. The calls are words filed in the database; no cut-off is given here.
# Experiments:
# Escherichia coli = experiment: Antibacterial activity against Escherichia coli after 18 hrs by broth microdilution method; assay type: functional
# Procedure, shortened: (§1)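 Broth microdilution; compounds dissolved in DMSO (10 mg in 1 mL), serially diluted in Mueller-Hinton medium to 0.2–100 µg/mL. MIC taken as lowest concentration giving no visible growth. DMSO solvent control at matching dilutions.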
# Staphylococcus aureus = experiment: Antibacterial activity against Staphylococcus aureus after 18 hrs by broth microdilution method; assay type: functional; procedure, shortened: as §1
# [1] = system: Mycobacterium tuberculosis; experiment: Inhibition of Mycobacterium tuberculosis His6-tagged InhA expressed in Escherichia coli BL21 using trans-2-dodecenoyl-coA as substrate at 50 uM
Structure (SMILES),MIC (Escherichia coli),MIC (Staphylococcus aureus),inhibition [1]
c1ccc(-c2cc(-c3ccc(-n4cccc4)cc3)on2)cc1,25 µg/mL,50 µg/mL,
O=C(/C=C/c1ccccc1Br)c1ccc(-n2cccc2)cc1,25 µg/mL,50 µg/mL,
Cc1ccc(C)n1-c1ccccc1NC(=S)Nc1ccc([N+](=O)[O-])cc1,0.4 µg/mL,0.2 µg/mL,
O=C(/C=C/c1ccc(Cl)cc1)c1ccc(-n2cccc2)cc1,50 µg/mL,50 µg/mL,
Cc1ccc(C)n1-c1ccccc1NC(=S)Nc1ccc(Cl)c(Cl)c1,0.2 µg/mL,0.2 µg/mL,13%
COc1cccc(/C=C/C(=O)c2ccc(-n3cccc3)cc2)c1,12.5 µg/mL,25 µg/mL,
Clc1ccc(-c2cc(-c3ccc(-n4cccc4)cc3)on2)cc1,25 µg/mL,25 µg/mL,
CC(=O)N1N=C(c2ccc(-n3cccc3)cc2)CC1c1ccc(Cl)cc1Cl (configuration not stated),25 µg/mL,50 µg/mL,
COc1ccc(C2CC(c3ccc(-n4cccc4)cc3)=NN2C(C)=O)c(OC)c1 (configuration not stated),12.5 µg/mL,25 µg/mL,
c1coc(-c2cc(-c3ccc(-n4cccc4)cc3)on2)c1,25 µg/mL,50 µg/mL,
Cc1ccc(C)n1-c1ccccc1NC(=S)Nc1ccc(F)cc1,0.8 µg/mL,0.8 µg/mL,
O=C(/C=C/c1ccc(F)cc1)c1ccc(-n2cccc2)cc1,12.5 µg/mL,25 µg/mL,
COc1ccc(C2CC(c3ccc(-n4cccc4)cc3)=NN2C(C)=O)cc1OC (configuration not stated),12.5 µg/mL,25 µg/mL,
Cc1ccc(C)n1-c1ccccc1NC(=S)Nc1ccccc1Br,0.8 µg/mL,1.6 µg/mL,
COc1cccc(C2CC(c3ccc(-n4cccc4)cc3)=NN2C(C)=O)c1 (configuration not stated),50 µg/mL,25 µg/mL,
O=C(/C=C/c1ccc(Cl)cc1Cl)c1ccc(-n2cccc2)cc1,50 µg/mL,50 µg/mL,
CC(=O)N1N=C(c2ccc(-n3cccc3)cc2)CC1c1ccccc1 (configuration not stated),50 µg/mL,50 µg/mL,
CC(=O)N1N=C(c2ccc(-n3cccc3)cc2)CC1c1ccccc1Br (configuration not stated),50 µg/mL,100 µg/mL,
O=C(/C=C/c1ccco1)c1ccc(-n2cccc2)cc1,25 µg/mL,25 µg/mL,

Structure (SMILES),MIC (Escherichia coli),MIC (Staphylococcus aureus),inhibition [1]
CC(=O)N1N=C(c2ccc(-n3cccc3)cc2)CC1c1ccc(F)cc1 (configuration not stated),12.5 µg/mL,12.5 µg/mL,
CC(=O)N1N=C(c2ccc(-n3cccc3)cc2)CC1c1cccc(Br)c1 (configuration not stated),25 µg/mL,50 µg/mL,
Clc1ccc(-c2cc(-c3ccc(-n4cccc4)cc3)on2)c(Cl)c1,50 µg/mL,25 µg/mL,
O=C(/C=C/c1ccccc1Cl)c1ccc(-n2cccc2)cc1,50 µg/mL,25 µg/mL,
COc1ccc(/C=C/C(=O)c2ccc(-n3cccc3)cc2)cc1OC,12.5 µg/mL,12.5 µg/mL,
O=C(/C=C/c1cccc(Cl)c1Cl)c1ccc(-n2cccc2)cc1,50 µg/mL,25 µg/mL,
CC(=O)N1N=C(c2ccc(-n3cccc3)cc2)CC1c1ccco1 (configuration not stated),100 µg/mL,50 µg/mL,
O=C(O)c1cn(C2CC2)c2cc(N3CCNCC3)c(F)cc2c1=O [CIPROFLOXACIN],,0.15 µg/mL,
CCn1cc(C(=O)O)c(=O)c2cc(F)c(N3CCNCC3)cc21 [NORFLOXACIN],4 µg/mL,2.02 µg/mL,
COc1ccc(-c2cc(-c3ccc(-n4cccc4)cc3)on2)cc1OC,25 µg/mL,25 µg/mL,
Cc1ccc(-c2cc(-c3ccc(-n4cccc4)cc3)on2)cc1,12.5 µg/mL,25 µg/mL,
Cc1ccc(C)n1-c1ccccc1NC(=S)Nc1ccc(Cl)cc1,0.2 µg/mL,0.2 µg/mL,inactive
Clc1ccccc1-c1cc(-c2ccc(-n3cccc3)cc2)on1,50 µg/mL,50 µg/mL,
CC(=O)N1N=C(c2ccc(-n3cccc3)cc2)CC1c1cccc(Oc2ccccc2)c1 (configuration not stated),50 µg/mL,100 µg/mL,
O=C(/C=C/c1ccccc1)c1ccc(-n2cccc2)cc1,25 µg/mL,25 µg/mL,
CC(=O)N1N=C(c2ccc(-n3cccc3)cc2)CC1c1c(Cl)cccc1Cl (configuration not stated),50 µg/mL,25 µg/mL,
O=C(/C=C/c1c(Cl)cccc1Cl)c1ccc(-n2cccc2)cc1,50 µg/mL,25 µg/mL,
Cc1ccc(C)n1-c1ccccc1NC(=S)Nc1ccccc1,0.2 µg/mL,0.8 µg/mL,
CC(=O)N1N=C(c2ccc(-n3cccc3)cc2)CC1c1ccccc1Cl (configuration not stated),25 µg/mL,50 µg/mL,

Structure (SMILES),MIC (Escherichia coli),MIC (Staphylococcus aureus),inhibition [1]
O=C(/C=C/c1ccccc1O)c1ccc(-n2cccc2)cc1,50 µg/mL,50 µg/mL,
Brc1cccc(-c2cc(-c3ccc(-n4cccc4)cc3)on2)c1,25 µg/mL,25 µg/mL,
Cc1ccc(C)n1-c1ccccc1NC(=S)Nc1cccc(Br)c1,0.2 µg/mL,0.2 µg/mL,
Fc1ccc(-c2cc(-c3ccc(-n4cccc4)cc3)on2)cc1,12.5 µg/mL,25 µg/mL,
O=C(/C=C/c1cccc(Br)c1)c1ccc(-n2cccc2)cc1,25 µg/mL,50 µg/mL,
CC(=O)N1N=C(c2ccc(-n3cccc3)cc2)CC1c1ccc(Cl)cc1 (configuration not stated),50 µg/mL,25 µg/mL,
Oc1cc(Cl)ccc1Oc1ccc(Cl)cc1Cl,,,> 99%
O=C(/C=C/c1cccc(Oc2ccccc2)c1)c1ccc(-n2cccc2)cc1,50 µg/mL,50 µg/mL,
Cc1ccc(C)n1-c1ccccc1NC(=S)Nc1cccc(Cl)c1,0.4 µg/mL,0.2 µg/mL,
COc1ccc(/C=C/C(=O)c2ccc(-n3cccc3)cc2)cc1,12.5 µg/mL,25 µg/mL,
c1ccc(Oc2cccc(-c3cc(-c4ccc(-n5cccc5)cc4)on3)c2)cc1,50 µg/mL,50 µg/mL,
CC(C)c1ccc(/C=C/C(=O)c2ccc(-n3cccc3)cc2)cc1,12.5 µg/mL,12.5 µg/mL,
CC(=O)N1N=C(c2ccc(-n3cccc3)cc2)CC1c1ccc(C)cc1 (configuration not stated),12.5 µg/mL,25 µg/mL,
Cc1ccc(NC(=S)Nc2ccccc2-n2c(C)ccc2C)cc1,6.25 µg/mL,0.4 µg/mL,
Brc1ccccc1-c1cc(-c2ccc(-n3cccc3)cc2)on1,50 µg/mL,50 µg/mL,
Clc1cccc(-c2cc(-c3ccc(-n4cccc4)cc3)on2)c1Cl,25 µg/mL,50 µg/mL,
CC(=O)N1N=C(c2ccc(-n3cccc3)cc2)CC1c1cccc(Cl)c1Cl (configuration not stated),50 µg/mL,25 µg/mL,
Clc1cccc(Cl)c1-c1cc(-c2ccc(-n3cccc3)cc2)on1,50 µg/mL,25 µg/mL,
